According to ChEMBL document CHEMBL2401699, “4-Amino-7-chloroquinolines: probing ligand efficiency provides botulinum neurotoxin serotype A light chain inhibitors with significant antiprotozoal activity” (J Med Chem, 2013):

What was measured:
Plasmodium falciparum [1] = assay: Antimalarial activity against chloroquine-sensitive Plasmodium falciparum D6 after 72 hrs by MSF assay; assay type: functional, organism-based; conditions: D6, 72 h
[2] = target: Botulinum neurotoxin type A (Clostridium botulinum) (UniProt P0DPI0); assay: Inhibition of Clostridium botulinum recombinant BoNT/A light chain at […] by reverse-phase HPLC analysis
Outline: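 Recombinant BoNT/A light chain was tested with a synthetic SNAP-25 187–203 peptide substrate (N-acetylated, C-aminated). The mix held 40 mM HEPES-0.05% Tween pH 7.3, 0.5 mg/ml BSA, 1 mM DTT, excess zinc and 20 µM inhibitor, at 37 °C, quenched with TFA. Cleaved and uncleaved peptide were separated by reverse-phase HPLC, and peak areas gave reaction rates and % inhibition.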

Plasmodium falciparum [3] = assay: Antimalarial activity against multi drug resistant Plasmodium falciparum TM91C235 after 72 hrs by MSF assay; assay type: functional, organism-based; conditions: TM91C235, 72 h
Plasmodium falciparum [4] = assay: Antimalarial activity against chloroquine-resistant Plasmodium falciparum W2 after 72 hrs by MSF assay; assay type: functional, organism-based; conditions: W2, 72 h
[5] = (§1) Half life in mouse liver microsomes at 10 uM by LC-MS/MS analysis; assay type: ADME, Microsome; conditions: liver microsomes
[6] = (§2) Half life in human liver microsomes at 10 uM by LC-MS/MS analysis; assay type: ADME, Microsome; conditions: liver microsomes
Plasmodium falciparum [7] = assay: Antimalarial activity against multidrug-resistant Plasmodium falciparum TM90C2A after 72 hrs by MSF assay; assay type: functional, organism-based
Outline: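 P. falciparum cultures at late-ring or early-trophozoite stage, 0.3% starting parasitemia and 2% hematocrit, were grown in plates predosed with quadruplicate 12-point two-fold dilutions in DMSO (final […]). Incubation was 72 h at 37 °C in 5% CO2/5% O2/90% N2. Lysis buffer with SYBR Green I (final 10x) was added, then 24 h dark at room temperature and fluorescence read. IC50/IC90 came from sigmoidal variable-slope nonlinear regression.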

Plasmodium falciparum [8] = assay: Antimalarial activity against multidrug-resistant Plasmodium falciparum TM90C2B after 72 hrs by MSF assay; assay type: functional, organism-based
HepG2 = assay: Cytotoxicity against human HepG2 cells after 48 hrs by MTT assay; assay type: cell-based; conditions: HepG2, 48 h
[9] = Selectivity index, ratio of IC50 for human HepG2 cells to IC50 for Plasmodium falciparum TM91C235; assay type: toxicity, cell-based; conditions: read-out: Ratio IC50
[10] = Selectivity index, ratio of IC50 for human HepG2 cells to IC50 for Plasmodium falciparum W2; assay type: toxicity, cell-based; conditions: read-out: Ratio IC50
[11] = Selectivity index, ratio of IC50 for human HepG2 cells to IC50 for Plasmodium falciparum D2; assay type: toxicity, cell-based; conditions: read-out: Ratio IC50
Liver = assay: as §1; assay type: ADME, Microsome; conditions: microsomes, 10 µM
Liver microsomes = assay: as §2; assay type: ADME, Microsome; conditions: microsomes, 10 µM
Plasmodium falciparum [12] = assay: Ratio of mefloquine IC50 to compound IC50 against Plasmodium falciparum TM91C235; assay type: functional

Chain of Botulinum neurotoxin type A (Clostridium botulinum) (P0DPI0 2-448 limits assumed): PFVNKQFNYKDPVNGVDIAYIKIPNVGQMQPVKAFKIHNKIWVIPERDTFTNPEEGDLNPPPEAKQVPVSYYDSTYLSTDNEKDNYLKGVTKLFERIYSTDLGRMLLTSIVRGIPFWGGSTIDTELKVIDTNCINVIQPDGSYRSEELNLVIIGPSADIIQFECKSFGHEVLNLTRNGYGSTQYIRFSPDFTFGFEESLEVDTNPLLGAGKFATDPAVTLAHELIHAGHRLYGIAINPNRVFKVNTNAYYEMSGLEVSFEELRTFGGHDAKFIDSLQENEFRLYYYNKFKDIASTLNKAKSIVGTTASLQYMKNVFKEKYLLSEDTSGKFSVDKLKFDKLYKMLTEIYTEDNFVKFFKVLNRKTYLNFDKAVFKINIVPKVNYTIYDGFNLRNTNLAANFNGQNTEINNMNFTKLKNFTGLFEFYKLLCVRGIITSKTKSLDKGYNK

## Clc1ccc2c(NCCCNCc3ccc(Br)cc3)ccnc2c1
Plasmodium falciparum [1]
  IC50: 3.95 nM
  IC90: 4.45 nM
[2]
  inhibition: 68%
Plasmodium falciparum [3]
  IC50: 6.18 nM
  IC90: 7.66 nM
Plasmodium falciparum [4]
  IC50: 5.93 nM
  IC90: 7.41 nM
[5]
  half-life at 10 µM: 1 h
[6]
  half-life at 10 µM: 1 h
Plasmodium falciparum [7]
  IC50: 7.16 nM
Plasmodium falciparum [8]
  IC50: 7.91 nM
  IC90: 12.1 nM
HepG2
  IC50: 4950 nM

## Clc1ccc2c(NCCNCc3ccncc3)ccnc2c1
Plasmodium falciparum [1]
  IC50: 60.7 nM
[2]
  inhibition: 24%
[9]
  selectivity ratio: 752
Plasmodium falciparum [3]
  IC50: 204 nM
Plasmodium falciparum [4]
  IC50: 375 nM
HepG2
  IC50: 153000 nM
[10]
  selectivity ratio: 409
[11]
  selectivity ratio: 2530

## CC(C)(C)c1ccc(CNCCNc2ccnc3cc(Cl)ccc23)cc1
Plasmodium falciparum [1]
  IC50: 24.2 nM
[2]
  inhibition: 47%
[9]
  selectivity ratio: 419
Plasmodium falciparum [3]
  IC50: 24.7 nM
Plasmodium falciparum [4]
  IC50: 42.4 nM
HepG2
  IC50: 10400 nM
[10]
  selectivity ratio: 245
[11]
  selectivity ratio: 429

## Clc1ccc2c(NCCCNCc3cccnc3)ccnc2c1
[2]
  inhibition: 39.9%
[9]
  selectivity ratio: 317
Plasmodium falciparum [3]
  IC50: 73.4 nM
Plasmodium falciparum [4]
  IC50: 260 nM
[5]
  half-life at 10 µM: 1 h
[6]
  half-life at 10 µM: 1 h
HepG2
  IC50: 23300 nM
[10]
  selectivity ratio: 90

## COc1ccc(CNCCCNc2ccnc3cc(Cl)ccc23)cc1
Plasmodium falciparum [1]
  IC50: 6.18 nM
[2]
  inhibition: 14%
[9]
  selectivity ratio: 95
Plasmodium falciparum [3]
  IC50: 50.6 nM
Plasmodium falciparum [4]
  IC50: 56.2 nM
Liver
  t1/2: 0.3 h
Liver microsomes
  t1/2: 1 h
HepG2
  IC50: 4810 nM
[10]
  selectivity ratio: 86
[11]
  selectivity ratio: 778

## COc1ccc(CNCCNc2ccnc3cc(Cl)ccc23)cc1
Plasmodium falciparum [1]
  IC50: 3.22 nM
[2]
  inhibition: 18%
[9]
  selectivity ratio: 362
Plasmodium falciparum [3]
  IC50: 16.1 nM
Plasmodium falciparum [4]
  IC50: 14.3 nM
Liver
  t1/2: 0.1 h
Liver microsomes
  t1/2: 0.45 h
Plasmodium falciparum [12]
  Ratio IC50: 4
HepG2
  IC50: 5820 nM
[10]
  selectivity ratio: 406
[11]
  selectivity ratio: 1810

## Clc1ccc2c(NCCNCc3ccc(Br)cc3)ccnc2c1
Plasmodium falciparum [1]
  IC50: 4.1 nM
[2]
  inhibition: 69%
[9]
  selectivity ratio: 660
Plasmodium falciparum [3]
  IC50: 9.98 nM
Plasmodium falciparum [4]
  IC50: 9.47 nM
[5]
  half-life at 10 µM: 1 h
[6]
  half-life at 10 µM: 1 h
Plasmodium falciparum [12]
  Ratio IC50: 4
HepG2
  IC50: 6580 nM
[10]
  selectivity ratio: 695
[11]
  selectivity ratio: 1610

## COc1ccncc1CNCCNc1ccnc2cc(Cl)ccc12
[2]
  inhibition: 19%
Plasmodium falciparum [3]
  IC50: 7.29 nM
Plasmodium falciparum [4]
  IC50: 19 nM
Liver
  t1/2: 0.383 h
Liver microsomes
  t1/2: 0.633 h

## CC(C)(C)c1ccc(CNCCCNc2ccnc3cc(Cl)ccc23)cc1
Plasmodium falciparum [1]
  IC50: 21.7 nM
[2]
  inhibition: 50.3%
[9]
  selectivity ratio: 68
Plasmodium falciparum [3]
  IC50: 31.9 nM
Plasmodium falciparum [4]
  IC50: 48.4 nM
HepG2
  IC50: 2170 nM
[10]
  selectivity ratio: 45
[11]
  selectivity ratio: 100

## Clc1ccc2c(NCCCNCc3cnccc3Cl)ccnc2c1
Plasmodium falciparum [1]
  IC50: 25.7 nM
[2]
  inhibition: 35.9%
[9]
  selectivity ratio: 121
Plasmodium falciparum [3]
  IC50: 31 nM
Plasmodium falciparum [4]
  IC50: 73 nM
Liver
  t1/2: 0.317 h
Liver microsomes
  t1/2: 0.267 h
HepG2
  IC50: 3760 nM
[10]
  selectivity ratio: 52
[11]
  selectivity ratio: 146

## Fc1ccc(CNCCCNc2ccnc3cc(Cl)ccc23)cc1
Plasmodium falciparum [1]
  IC50: 13.1 nM
[2]
  inhibition: 50.1%
[9]
  selectivity ratio: 185
Plasmodium falciparum [3]
  IC50: 29.4 nM
Plasmodium falciparum [4]
  IC50: 49.4 nM
HepG2
  IC50: 5430 nM
[10]
  selectivity ratio: 110
[11]
  selectivity ratio: 415

## Clc1ccc2c(NCCCNCc3ccccc3)ccnc2c1
Plasmodium falciparum [1]
  IC50: 17.2 nM
[2]
  inhibition: 51.8%
[9]
  selectivity ratio: 73
Plasmodium falciparum [3]
  IC50: 39.9 nM
Plasmodium falciparum [4]
  IC50: 52.2 nM
[5]
  half-life at 10 µM: 1 h
[6]
  half-life at 10 µM: 1 h
HepG2
  IC50: 2910 nM
[10]
  selectivity ratio: 56
[11]
  selectivity ratio: 169

## COc1ccncc1CNCCCNc1ccnc2cc(Cl)ccc12
Plasmodium falciparum [1]
  IC50: 4.76 nM
[2]
  inhibition: 43.2%
[9]
  selectivity ratio: 93
Plasmodium falciparum [3]
  IC50: 53.2 nM
Plasmodium falciparum [4]
  IC50: 86.9 nM
[5]
  half-life at 10 µM: 1 h
[6]
  half-life at 10 µM: 1 h
HepG2
  IC50: 4970 nM
[10]
  selectivity ratio: 57
[11]
  selectivity ratio: 1040

## C[C@@H]1CC[C@H]2[C@@H](C)C(=O)O[C@@H]3O[C@@]4(C)CC[C@@H]1[C@]32OO4 [ARTEMISININ]
Plasmodium falciparum [1]
  IC50: 9 nM
Plasmodium falciparum [3]
  IC50: 13 nM
Plasmodium falciparum [4]
  IC50: 6.7 nM

## O[C@@H](c1cc(C(F)(F)F)nc2c(C(F)(F)F)cccc12)[C@H]1CCCCN1 (racemic)
Plasmodium falciparum [1]
  IC90: 43.6 nM
[2]
  inhibition: 28%
Plasmodium falciparum [7]
  IC50: 51.1 nM

## Clc1ccc2c(NCCCNCc3ccncc3)ccnc2c1
Plasmodium falciparum [1]
  IC50: 8.65 nM
[2]
  inhibition: 42.3%
[9]
  selectivity ratio: 469
Plasmodium falciparum [3]
  IC50: 76.4 nM
Plasmodium falciparum [4]
  IC50: 204 nM
Liver
  t1/2: 0.15 h
Liver microsomes
  t1/2: 0.15 h
HepG2
  IC50: 35900 nM
[10]
  selectivity ratio: 176
[11]
  selectivity ratio: 4150

## Clc1ccc2c(NCCNCc3cnccc3Cl)ccnc2c1
Plasmodium falciparum [1]
  IC50: 63.8 nM
[2]
  inhibition: 23%
[9]
  selectivity ratio: 78
Plasmodium falciparum [3]
  IC50: 83.3 nM
Plasmodium falciparum [4]
  IC50: 141 nM
Liver
  t1/2: 0.617 h
Liver microsomes
  t1/2: 0.167 h
HepG2
  IC50: 6500 nM
[10]
  selectivity ratio: 46
[11]
  selectivity ratio: 102

## Fc1ccc(CNCCNc2ccnc3cc(Cl)ccc23)cc1
Plasmodium falciparum [1]
  IC50: 26.4 nM
[2]
  inhibition: 68%
[9]
  selectivity ratio: 291
Plasmodium falciparum [3]
  IC50: 55.2 nM
Plasmodium falciparum [4]
  IC50: 45.8 nM
HepG2
  IC50: 16000 nM
[10]
  selectivity ratio: 350
[11]
  selectivity ratio: 608

## Clc1ccc2c(NCCNCc3ccccc3)ccnc2c1
Plasmodium falciparum [1]
  IC50: 6.41 nM
  IC90: 9.62 nM
[2]
  inhibition: 52%
Plasmodium falciparum [3]
  IC50: 7.38 nM
  IC90: 9.3 nM
Plasmodium falciparum [4]
  IC50: 10.9 nM
Liver
  t1/2: 0.383 h
[6]
  half-life at 10 µM: 1 h
Plasmodium falciparum [7]
  IC50: 9.94 nM
Plasmodium falciparum [8]
  IC50: 9.3 nM
  IC90: 12.5 nM
HepG2
  IC50: 19400 nM

## CCN(CC)CCCC(C)Nc1ccnc2cc(Cl)ccc12 (centres undefined) [CHLOROQUINE PHOSPHATE]
Plasmodium falciparum [1]
  IC90: 19.2 nM
[2]
  inhibition: 7%
Plasmodium falciparum [3]
  IC90: 476 nM
Plasmodium falciparum [4]
  IC90: 942 nM
Plasmodium falciparum [8]
  IC90: 602 nM

## Clc1ccc2c(NCCNCc3cccnc3)ccnc2c1
Plasmodium falciparum [1]
  IC50: 53.4 nM
[2]
  inhibition: 25%
[9]
  selectivity ratio: 882
Plasmodium falciparum [3]
  IC50: 109 nM
Plasmodium falciparum [4]
  IC50: 225 nM
HepG2
  IC50: 95900 nM
[10]
  selectivity ratio: 426
[11]
  selectivity ratio: 1800
